Results taken from article PMC4987166 (Clinical cancer research : an official journal of the …, 2016).
pIC50: −log10 of the molar value.

Tests used:
[1] = tested on: EWS-FLI1 target genes (NR0B1); assay: Quantitative RT-PCR of NR0B1 and EWS-FLI1 target gene expression in TC32 cells; format: cell-based; details: for concentration showing equivalent suppression of EWS-FLI1 targets NR0B1, EZH2, and ID2: qPCR, 12 h
Ewing sarcoma cells = assay: Cell proliferation / cell viability IC50 at 48 h; format: cell-based; details: read-out: cell viability IC50; 48 h of treatment
Outline: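 Ewing sarcoma cells (TC32/TC71), STR-authenticated, grown in RPMI 1640 with 10% FBS, 2mM L-Gln and penicillin/streptomycin. Cells exposed to test compound for 48 h and cell number recorded across a dose range. IC50 from non-linear regression over at least 3 independent experiments.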

CD-1 mice = assay: Maximum tolerated dose in healthy CD-1 mice; details: mouse, in vivo
rat = assay: Rat toxicity: liver enzymes, liver synthetic function, hematopoiesis; details: in vivo, 8 mg/kg
[2] = Serum drug levels in mice; details: mouse, in vivo
[3] = tested on: EWS-FLI1 target genes EZH2, NR0B1, and ID2; assay: Immunoblot of EWS-FLI1 downstream targets; format: cell-based; details: TC32 cells, 50 nmol/L, 18 h
HepG2 cells = assay: Time-lapse microscopy of HepG2 proliferation; format: cell-based; details: 50 nmol/L mithramycin, 50 nmol/L EC-8042 or 7.5 nmol/L EC-8105
γH2AX phosphorylation = assay: DNA damage by phosphorylation of γH2AX; format: cell-based; details: 50 nmol/L mithramycin, 50 nmol/L EC-8042 or 7.5 nmol/L EC-8105
TC71 xenograft [4] = assay: TC71 Ewing sarcoma xenograft in nude mice; format: in vivo
[5] = tested on: NR0B1 expression (EWS-FLI1 activity); assay: Immunofluorescence for NR0B1 in xenograft tumor tissue; format: in vivo, mouse; details: TC71 xenograft, day 3 of treatment, IP
TC71 xenograft [6] = details: TC32 and TC71 xenografts, 1 mg/kg IP M/W/F; cited from earlier work

Row | Molecule | effect on panel of EWS-FLI1 target genes ([1]; Fig. 3B, legend: 15 nM for 18 h or 3 h) | concentration showing equivalent suppression of EWS-FLI1 targets NR0B1, EZH2, and ID2 [1] [nmol/L] | pIC50 (Ewing sarcoma cells) | Intraperitoneal MTD (CD-1 mice; ip) [mg/kg] | Intravenous MTD (CD-1 mice; iv) [mg/kg] | other toxicities (myelosuppression, compromise of liver synthetic function) (rat) | serum levels of drug [2] [µM] | suppression of EWS-FLI1 targets EZH2, NR0B1, and ID2 at the protein level [3] | proliferation of HepG2 cells (HepG2 cells) | DNA damage as measured by phosphorylation of γH2AX (γH2AX phosphorylation) | tumor regression (TC71 xenograft [4]; 24 mg/kg IP (12% of the IP MTD)) | tumor growth rate less per day than the control (TC71 xenograft [4]; 24 mg/kg IP M/W/F, while being treated) [mm^3] | mean tumor size on day 11 of treatment (TC71 xenograft [4]; 24 mg/kg IP, control 3177 mm^3) [mm^3] | tumor growth less per day than the control (TC71 xenograft [4]; 24 mg/kg IV Q3D, while on treatment) [mm^3] | survival of treated cohort (TC71 xenograft [4]; 24 mg/kg IV, P <0.0001) | EWS-FLI1 activity in tumor tissue by NR0B1 immunofluorescent staining [5] | fold change in NR0B1 expression ([1]; TC32 cells, 50 nmol/L, 12 hr, qPCR vs GAPDH) | xenograft tumor growth (TC71 xenograft [6])
1 | CO[C@@H]([C@@H]1Cc2cc3cc(O[C@H]4CC(O[C@H]5CC(O)[C@H](O)C(C)O5)[C@H](O)C(C)O4)c(C)c(O)c3c(O)c2C(=O)[C@H]1O[C@H]1CC(O[C@H]2CC(O[C@H]3CC(O)[C@H](O)C(C)O3)[C@@H](O)C(C)O2)[C@H](O)C(C)O1)[C@@H](O)C(C)=O (stereo partly drawn) [EC-8042] | All the EWS-FLI1 induced targets were suppressed and all the repressed targets were induced to a comparable extent as mithramycin | 50 | 7.42 | 200 | 64 | no evidence of other toxicities | 4.295 | suppressed | neither EC-8105 or EC-8042 had any effect | no DNA damaging effects | every tumor in every mouse showed some level of regression | 268.2 | 422.5 | 151 | extended the survival | clear suppression of EWS-FLI1 activity | – | –
2 | mithramycin [reference compound] | – | 50 | 7.81 | – | – | – | – | suppressed | – | – | – | – | – | – | – | – | 0.48 | markedly suppresses and even regresses tumor growth
